Residue numbers refer to the chain shown, from its start.
What was measured:
Conditions in all cases: stereoisomer not certain
A0A140T8K0 = test system: T1, A0A140T8K0
T1 sequence (whole entry): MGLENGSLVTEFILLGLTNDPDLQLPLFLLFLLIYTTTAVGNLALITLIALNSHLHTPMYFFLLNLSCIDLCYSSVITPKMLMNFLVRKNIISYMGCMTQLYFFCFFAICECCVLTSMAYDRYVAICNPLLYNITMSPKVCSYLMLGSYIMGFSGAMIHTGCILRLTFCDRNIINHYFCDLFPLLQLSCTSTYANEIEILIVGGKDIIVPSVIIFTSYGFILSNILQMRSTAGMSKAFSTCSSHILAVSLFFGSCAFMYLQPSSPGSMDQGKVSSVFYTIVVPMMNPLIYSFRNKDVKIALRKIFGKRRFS
Summary of the method: (§1)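 Whether a receptor–molecule pair is responsive (active) rests on the original authors' judgment that its measured signal was statistically different from baseline. Pairs without that judgment are non-responsive (inactive). Sources used varied assay methods, commonly transient luciferase assays in mammalian cell lines.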

A0A140T8K4 = test system: T2, A0A140T8K4
T2 sequence (whole entry): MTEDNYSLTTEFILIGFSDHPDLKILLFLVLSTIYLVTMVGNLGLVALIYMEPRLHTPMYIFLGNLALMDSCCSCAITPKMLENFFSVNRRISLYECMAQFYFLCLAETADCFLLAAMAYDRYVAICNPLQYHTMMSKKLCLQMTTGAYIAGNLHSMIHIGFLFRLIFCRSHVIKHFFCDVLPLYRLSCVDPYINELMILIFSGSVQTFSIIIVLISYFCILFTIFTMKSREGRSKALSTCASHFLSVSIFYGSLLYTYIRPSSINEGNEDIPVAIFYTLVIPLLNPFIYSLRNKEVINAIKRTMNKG
Summary of the method: as §1

A0A1L1SVG7 = test system: T3, A0A1L1SVG7
T3 sequence (whole entry): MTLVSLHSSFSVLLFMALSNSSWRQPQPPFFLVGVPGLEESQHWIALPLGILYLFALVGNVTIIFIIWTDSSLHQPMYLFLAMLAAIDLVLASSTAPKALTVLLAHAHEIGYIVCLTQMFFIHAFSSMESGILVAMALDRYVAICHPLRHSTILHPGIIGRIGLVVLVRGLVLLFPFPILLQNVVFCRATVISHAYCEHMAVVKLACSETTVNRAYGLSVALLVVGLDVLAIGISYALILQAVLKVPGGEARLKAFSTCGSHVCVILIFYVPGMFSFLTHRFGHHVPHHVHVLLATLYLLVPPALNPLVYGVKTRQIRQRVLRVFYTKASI
Summary of the method: as §1

A0A2J8MY22 = test system: T4, A0A2J8MY22
T4 sequence (whole entry): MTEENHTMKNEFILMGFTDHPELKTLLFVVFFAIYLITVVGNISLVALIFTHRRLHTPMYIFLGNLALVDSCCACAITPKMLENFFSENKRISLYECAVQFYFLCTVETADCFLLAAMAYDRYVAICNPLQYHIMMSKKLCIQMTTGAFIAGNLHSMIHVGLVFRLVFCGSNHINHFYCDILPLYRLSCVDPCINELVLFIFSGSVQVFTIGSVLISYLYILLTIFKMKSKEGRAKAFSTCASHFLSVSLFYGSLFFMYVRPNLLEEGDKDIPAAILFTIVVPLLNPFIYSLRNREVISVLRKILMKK
Summary of the method: as §1

A0A2R8ZIW4 = test system: T5, A0A2R8ZIW4
T5 sequence (whole entry): T4 sequence (whole entry) with V39I, I280V
Summary of the method: as §1

A0A3Q7SVK8 = test system: T6, A0A3Q7SVK8
T6 sequence (whole entry): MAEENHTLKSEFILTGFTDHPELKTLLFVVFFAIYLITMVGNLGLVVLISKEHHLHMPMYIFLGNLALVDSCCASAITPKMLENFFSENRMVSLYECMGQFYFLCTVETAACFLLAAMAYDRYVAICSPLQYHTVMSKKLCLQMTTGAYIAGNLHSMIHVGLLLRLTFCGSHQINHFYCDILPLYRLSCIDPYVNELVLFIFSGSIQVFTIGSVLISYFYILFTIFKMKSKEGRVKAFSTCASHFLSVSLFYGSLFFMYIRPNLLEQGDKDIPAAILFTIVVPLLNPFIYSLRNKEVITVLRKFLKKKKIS
Summary of the method: as §1

A0A6P3DZI2 = test system: T7, A0A6P3DZI2
T7 sequence (whole entry): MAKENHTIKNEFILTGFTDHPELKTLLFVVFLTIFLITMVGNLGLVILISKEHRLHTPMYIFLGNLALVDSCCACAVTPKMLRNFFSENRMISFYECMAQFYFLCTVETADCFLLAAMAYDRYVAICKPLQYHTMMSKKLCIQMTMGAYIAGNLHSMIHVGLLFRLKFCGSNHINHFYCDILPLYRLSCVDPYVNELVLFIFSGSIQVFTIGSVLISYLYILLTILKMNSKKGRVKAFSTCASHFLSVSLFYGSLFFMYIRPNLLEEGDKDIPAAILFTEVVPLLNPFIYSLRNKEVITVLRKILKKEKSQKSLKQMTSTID
Summary of the method: as §1

A0A6P6H1F7 = test system: T8, A0A6P6H1F7
T8 sequence (whole entry): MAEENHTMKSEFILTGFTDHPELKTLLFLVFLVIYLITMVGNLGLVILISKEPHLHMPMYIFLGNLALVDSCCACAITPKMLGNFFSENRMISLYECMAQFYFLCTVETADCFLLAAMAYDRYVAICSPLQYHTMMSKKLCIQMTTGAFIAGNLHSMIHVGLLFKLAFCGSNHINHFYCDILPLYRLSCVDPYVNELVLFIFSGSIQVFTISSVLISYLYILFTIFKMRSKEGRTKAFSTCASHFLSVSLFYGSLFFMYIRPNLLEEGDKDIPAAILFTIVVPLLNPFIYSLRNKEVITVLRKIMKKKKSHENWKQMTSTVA
Summary of the method: as §1

O10A2 H43R H207R K258T = test system: T9, O10A2 H43R H207R K258T
T9 sequence (whole entry): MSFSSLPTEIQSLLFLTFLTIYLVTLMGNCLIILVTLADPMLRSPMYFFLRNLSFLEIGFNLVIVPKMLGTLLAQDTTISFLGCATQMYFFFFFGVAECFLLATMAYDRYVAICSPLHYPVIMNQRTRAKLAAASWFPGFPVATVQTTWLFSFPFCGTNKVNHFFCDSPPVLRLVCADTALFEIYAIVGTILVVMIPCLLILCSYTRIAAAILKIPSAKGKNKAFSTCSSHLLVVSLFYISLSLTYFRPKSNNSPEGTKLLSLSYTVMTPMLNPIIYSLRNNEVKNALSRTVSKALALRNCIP
Summary of the method: as §1

O10A3 C8G = test system: T10, O10A3 C8G
T10 sequence (whole entry): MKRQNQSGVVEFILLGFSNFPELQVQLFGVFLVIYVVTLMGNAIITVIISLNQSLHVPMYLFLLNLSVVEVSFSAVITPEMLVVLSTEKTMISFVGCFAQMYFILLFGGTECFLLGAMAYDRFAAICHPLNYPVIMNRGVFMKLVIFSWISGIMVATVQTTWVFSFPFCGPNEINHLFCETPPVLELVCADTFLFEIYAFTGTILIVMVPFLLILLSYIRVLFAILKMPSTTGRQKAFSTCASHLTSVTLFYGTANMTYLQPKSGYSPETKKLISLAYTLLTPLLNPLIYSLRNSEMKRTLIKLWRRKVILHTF
Summary of the method: as §1

O10A6 = test system: T11, O10A6
T11 sequence (whole entry): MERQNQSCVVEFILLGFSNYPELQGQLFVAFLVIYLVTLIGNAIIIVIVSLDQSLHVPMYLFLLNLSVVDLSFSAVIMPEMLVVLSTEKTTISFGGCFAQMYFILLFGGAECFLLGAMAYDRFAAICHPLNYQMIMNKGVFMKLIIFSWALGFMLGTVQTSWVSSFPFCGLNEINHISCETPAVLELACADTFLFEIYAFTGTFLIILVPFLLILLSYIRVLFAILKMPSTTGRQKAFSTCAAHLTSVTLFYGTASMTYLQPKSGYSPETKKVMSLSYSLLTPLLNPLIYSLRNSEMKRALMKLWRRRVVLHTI
Summary of the method: as §1

O10AD G65C = test system: T12, O10AD G65C
T12 sequence (whole entry): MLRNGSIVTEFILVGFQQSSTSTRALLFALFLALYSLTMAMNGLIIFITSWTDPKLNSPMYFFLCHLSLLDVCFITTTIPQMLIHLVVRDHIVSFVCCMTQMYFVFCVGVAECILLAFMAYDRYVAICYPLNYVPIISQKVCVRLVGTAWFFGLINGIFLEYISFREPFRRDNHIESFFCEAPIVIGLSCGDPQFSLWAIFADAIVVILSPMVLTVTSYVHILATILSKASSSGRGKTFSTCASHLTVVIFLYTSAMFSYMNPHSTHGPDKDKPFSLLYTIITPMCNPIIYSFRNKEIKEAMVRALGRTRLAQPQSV
Summary of the method: as §1

O10D3 V134A R197K = test system: T13, O10D3 V134A R197K
T13 sequence (whole entry): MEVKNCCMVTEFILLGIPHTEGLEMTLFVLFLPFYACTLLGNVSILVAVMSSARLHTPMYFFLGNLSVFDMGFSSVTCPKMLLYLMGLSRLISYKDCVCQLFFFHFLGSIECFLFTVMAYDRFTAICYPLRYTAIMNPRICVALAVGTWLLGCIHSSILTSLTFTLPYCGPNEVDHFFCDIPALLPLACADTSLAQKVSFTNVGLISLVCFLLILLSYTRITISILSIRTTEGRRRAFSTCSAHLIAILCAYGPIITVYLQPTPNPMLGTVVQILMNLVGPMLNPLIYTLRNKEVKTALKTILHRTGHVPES
Summary of the method: as §1

O10G4 L24P V195E = test system: T14, O10G4 L24P V195E
T14 sequence (whole entry): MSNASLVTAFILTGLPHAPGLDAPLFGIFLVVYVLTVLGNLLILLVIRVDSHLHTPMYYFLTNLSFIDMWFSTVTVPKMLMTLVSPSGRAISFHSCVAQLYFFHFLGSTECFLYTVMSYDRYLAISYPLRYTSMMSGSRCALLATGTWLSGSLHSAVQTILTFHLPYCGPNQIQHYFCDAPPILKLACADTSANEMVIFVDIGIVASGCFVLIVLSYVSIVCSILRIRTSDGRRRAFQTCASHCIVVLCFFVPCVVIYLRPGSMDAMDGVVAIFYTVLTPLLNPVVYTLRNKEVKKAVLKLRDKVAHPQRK
Summary of the method: as §1

O10G7 A18V P19Q G20A = test system: T15, O10G7 A18V P19Q G20A
T15 sequence (whole entry): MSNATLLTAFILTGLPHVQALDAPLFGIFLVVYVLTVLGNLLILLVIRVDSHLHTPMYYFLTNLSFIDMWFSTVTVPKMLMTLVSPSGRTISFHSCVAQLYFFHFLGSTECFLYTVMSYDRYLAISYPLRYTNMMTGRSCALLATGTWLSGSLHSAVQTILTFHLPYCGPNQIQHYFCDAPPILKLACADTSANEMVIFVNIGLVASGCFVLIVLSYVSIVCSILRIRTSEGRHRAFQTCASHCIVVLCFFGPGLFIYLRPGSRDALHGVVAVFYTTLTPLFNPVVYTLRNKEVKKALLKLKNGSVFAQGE
Summary of the method: as §1

O10G7 I28V = test system: T16, O10G7 I28V
T16 sequence (whole entry): T15 sequence (whole entry) with V18A, Q19P, A20G, I28V
Summary of the method: as §1

Measured: odorant receptor agonist call;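 note: active if original authors judged signal statistically different from baseline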

CC(C)=CCCC(C)=CCO
inactive: A0A140T8K0 | A0A140T8K4 | A0A1L1SVG7

C=CCOC(=O)CCCCCC
inactive: A0A140T8K0 | A0A140T8K4 | A0A1L1SVG7

CCCCCCOC(C)=O
inactive: A0A140T8K0 | A0A140T8K4 | A0A1L1SVG7

CCCCOC=O
inactive: A0A140T8K0 | A0A140T8K4 | A0A1L1SVG7

CCCCCCCCO
inactive: A0A140T8K0 | A0A140T8K4 | A0A1L1SVG7

CCCCCCCCCC(=O)[O-].[H+]
active: A0A1L1SVG7
inactive: A0A140T8K0 | A0A140T8K4

CCCCCCCC(C)=O
inactive: A0A140T8K0 | A0A140T8K4 | A0A1L1SVG7

CCCCC(=O)CC
inactive: A0A140T8K0 | A0A140T8K4 | A0A1L1SVG7

CCC(=O)O
inactive: A0A140T8K0 | A0A140T8K4 | A0A1L1SVG7

CCCCCCCCCO
inactive: A0A140T8K0 | A0A140T8K4 | A0A1L1SVG7

CCCCCCCO
inactive: A0A140T8K0 | A0A140T8K4 | A0A1L1SVG7

CCCCCCCCCS
inactive: A0A140T8K0 | A0A140T8K4 | A0A1L1SVG7

CCOC(=O)C(C)C
inactive: A0A140T8K0 | A0A140T8K4 | A0A1L1SVG7

C=CC(=C)CCC=C(C)CCC=C(C)C
inactive: A0A140T8K0

CCCCC(C)=O
inactive: A0A140T8K0 | A0A140T8K4 | A0A1L1SVG7

O=C(c1ccccc1)c1ccccc1
inactive: A0A140T8K0 | A0A140T8K4 | A0A1L1SVG7

CCCC(=O)C(C)=O
inactive: A0A140T8K0 | A0A140T8K4 | A0A1L1SVG7

O=C1Cc2ccccc2O1
inactive: A0A140T8K0 | A0A140T8K4 | A0A1L1SVG7

CCCCCCCCC(=O)O
inactive: A0A140T8K0 | A0A140T8K4
active: A0A1L1SVG7

CCCCCCCCS
inactive: A0A140T8K0 | A0A140T8K4 | A0A1L1SVG7

COc1cnccn1
inactive: A0A140T8K0 | A0A140T8K4 | A0A6P3DZI2
active: A0A2J8MY22 | A0A2R8ZIW4 | A0A3Q7SVK8 | A0A6P6H1F7

CCC1OC(C)=C(O)C1=O (stereo not given)
inactive: O10A2 H43R H207R K258T | O10A3 C8G | O10A6 | O10AD G65C | O10D3 V134A R197K | O10G4 L24P V195E | O10G7 A18V P19Q G20A | O10G7 I28V

CCCC(C)=O
inactive: A0A140T8K4 | A0A1L1SVG7

CC1=C(O)C(=O)OC1C (stereo not given)
inactive: O10A2 H43R H207R K258T | O10A3 C8G | O10A6 | O10AD G65C | O10D3 V134A R197K | O10G4 L24P V195E | O10G7 A18V P19Q G20A | O10G7 I28V

CCc1cnc(C)c(C)n1
active: A0A140T8K4 | A0A2J8MY22
inactive: A0A2R8ZIW4 | A0A3Q7SVK8 | A0A6P3DZI2 | A0A6P6H1F7

CC(=O)c1nccnc1C
active: A0A2J8MY22 | A0A2R8ZIW4 | A0A3Q7SVK8 | A0A6P6H1F7
inactive: A0A140T8K4 | A0A6P3DZI2

From the M2OR odorant receptor database
